Data taken from ChEMBL document CHEMBL1143246, “Design and synthesis of bicyclic pyrimidinones as potent and orally bioavailable HIV-1 integrase inhibitors” (J Med Chem, 2008).

Key:
[1] = Inhibition of recombinant HIV1 integrase strand transfer activity
[2] = system: Human immunodeficiency virus 1; test: Antiviral activity against HIV1 in human MT4 cell assessed as inhibition of virus spread in presence of 50% normal human serum; type: functional; conditions: Human immunodeficiency virus 1, MT4; read-out: CIC95
Method in brief: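 Spread of HIV-1 infection in MT-4 human T-lymphoid cell culture with 50% normal human serum; CIC95 is the concentration inhibiting spread by ≥95%; mean of at least three independent experiments.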

[3] = system: Human immunodeficiency virus 1; test: Antiviral activity against HIV1 in human MT4 cell assessed as inhibition of virus spread in presence of 10% fetal bovine serum; type: functional; conditions: Human immunodeficiency virus 1, MT4; read-out: CIC95
Method in brief: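 Spread of HIV-1 infection in MT-4 human T-lymphoid cell culture with 10% fetal bovine serum; CIC95 is the concentration inhibiting spread by ≥95%; mean of at least three independent experiments.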

Compound	IC50 [1] [nM]	IC95 [2] [nM]	IC95 [3] [nM]
CC(c1nc(O)c(O)c(C(=O)NCc2ccc(F)cc2)n1)N(C)C (configuration not stated)	100	500	130
CN1CCOCC1c1nc(O)c(O)c(C(=O)NCc2ccc(F)cc2)n1 (configuration not stated)	10	230	30
O=C(NCc1ccc(F)cc1)c1ncnc(O)c1O	60	> 10000	> 10000
CN(C)C(=O)C(=O)N(C)[C@@H]1CCCCn2c1nc(C(=O)NCc1ccc(F)cc1)c(O)c2=O	35	42	21
CN1CCN(S(=O)(=O)N(C)[C@@H]2CCCn3c2nc(C(=O)NCc2ccc(F)cc2)c(O)c3=O)CC1	10	20	13
CN(C)C(=O)C(=O)N(C)[C@@H]1CCCn2c1nc(C(=O)NCc1ccc(F)cc1)c(O)c2=O	19	98	67
CN(C(=O)CS(=O)(=O)N(C)C)[C@@H]1CCCn2c1nc(C(=O)NCc1ccc(F)cc1)c(O)c2=O	7	62	31
O=C(NCc1ccc(F)cc1)c1nc2n(c(=O)c1O)CCCC2	5		
CN1CCOCC1c1nc(C(=O)NCc2ccc(F)cc2)c(O)c(=O)n1C (configuration not stated)		100	60
O=C(NCc1ccc(F)cc1)c1nc2n(c(=O)c1O)CCC2	8		
O=C(NCc1ccc(F)cc1)c1nc2n(c(=O)c1O)CCCCC2	19		
CN(Cc1ccccc1)C1CCCCn2c1nc(C(=O)NCc1ccc(F)cc1)c(O)c2=O (racemic)	62		
CN(Cc1ccccc1)C1CCCn2c1nc(C(=O)NCc1ccc(F)cc1)c(O)c2=O (racemic)	4		
CN(C)C(=O)C(=O)N(C)C1CCn2c1nc(C(=O)NCc1ccc(F)cc1)c(O)c2=O (racemic)	20	> 1000	> 1000
CN(C)C(=O)C(=O)N(C)C1CCCCn2c1nc(C(=O)NCc1ccc(F)cc1)c(O)c2=O (racemic)	13	63	94
O=C(NCc1ccc(F)cc1)c1nc2n(c(=O)c1O)CCCC2N1CCOCC1 (racemic)	5		
CN(C1CCCn2c1nc(C(=O)NCc1ccc(F)cc1)c(O)c2=O)S(=O)(=O)N1CCOCC1 (racemic)	11	31	15
CN1CCCN(C2CCCn3c2nc(C(=O)NCc2ccc(F)cc2)c(O)c3=O)S1(=O)=O (racemic)	14	47	16
CN(C1CCCn2c1nc(C(=O)NCc1ccc(F)cc1)c(O)c2=O)S(=O)(=O)N1CCCCC1 (racemic)	9	125	63
O=C(NCc1ccc(F)cc1)c1nc2n(c(=O)c1O)CCCC2N1CCCCC1 (racemic)	4		
CN1CCN(S(=O)(=O)N(C)C2CCCn3c2nc(C(=O)NCc2ccc(F)cc2)c(O)c3=O)CC1 (racemic)	7	20	6
CN(C)C1CCn2c1nc(C(=O)NCc1ccc(F)cc1)c(O)c2=O (racemic)	7		
O=C(NCc1ccc(F)cc1)c1nc2n(c(=O)c1O)CCCC2N1CCCC1 (racemic)	63		
CN(C)C1CCCCn2c1nc(C(=O)NCc1ccc(F)cc1)c(O)c2=O (racemic)	550		
CN(C1CCCn2c1nc(C(=O)NCc1ccc(F)cc1)c(O)c2=O)S(=O)(=O)N1CCCC1 (racemic)	7	47	16
CN1CCCN(C2CCCCn3c2nc(C(=O)NCc2ccc(F)cc2)c(O)c3=O)S1(=O)=O (racemic)	6	156	78
CN(C)C(=O)C(=O)N(C)C1CCCn2c1nc(C(=O)NCc1ccc(F)cc1)c(O)c2=O (racemic)	7	40	38
O=C(NCc1ccc(F)cc1)c1nc2n(c(=O)c1O)CCCCC2N1CCOCC1 (racemic)	62		
CN(C)C1CCCn2c1nc(C(=O)NCc1ccc(F)cc1)c(O)c2=O (racemic)	69		
